Article PMC6370461 (ACS chemical biology, 2018)

Experiments:
[1] = target: T1, DJ-1 in HeLa cells (Homo sapiens, UniProt Q99497); assay: CML-modified protein by western blot in HeLa cells; type: cell-based; details: highest concentration employed
T1 sequence (Q99497 1-189): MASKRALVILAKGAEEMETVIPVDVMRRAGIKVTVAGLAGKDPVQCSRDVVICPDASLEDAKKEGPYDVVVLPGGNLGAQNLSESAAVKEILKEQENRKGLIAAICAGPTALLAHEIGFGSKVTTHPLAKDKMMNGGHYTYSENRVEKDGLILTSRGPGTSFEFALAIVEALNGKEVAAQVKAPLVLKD
In short: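 HeLa cells (1.5×10^5 per well) were grown 24 h in DMEM with 10% FBS, starved 20 h in 0.5% FBS, then exposed 3 h to compound in 0.5% FBS with 0.2% DMSO. DJ-1 knockout HeLa cells were also used. RIPA lysates went to SDS-PAGE and nitrocellulose. The anti-CML blot was read by HRP chemiluminescence; DJ-1 and β-actin were detected by Cy5 fluorescence.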

[2] = target: T1, DJ-1 in HeLa cells; assay: Cellular thermal shift assay; type: cell-based; details: thermal treatment at 63 °C
[3] = target: T2, Human DJ-1 (Homo sapiens, UniProt Q99497); assay: In vitro glyoxalase activity assay with phenylglyoxal as substrate; type: biochemical
T2 sequence (Q99497 1-189): T1 sequence (Q99497 1-189)
In short: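 Recombinant DJ-1 0.5 μM with phenylglyoxal 2 μM in 100 mM potassium phosphate pH 7.0, 1% DMSO; compound 1.0 nM–30 μM. Initial velocities were taken from the loss of absorbance at 250 nm. Activity was expressed as the velocity ratio with versus without inhibitor, and sigmoidal fits gave the inhibition constant.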

[4] = target: T2, Human DJ-1; assay: Thermal stability of DJ-1 by DSF; type: binding; details: DJ-1 10 μM, compound 50 μM
In short: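 Tag-free DJ-1 (10 μM) with compound (50 μM) in PBS, 0.01% Tween 20 and 2.5% DMSO, with SYPRO Orange dye (excitation 470 nm, emission 570 nm). Samples were heated from 30 to 85 °C at 2 °C/min. TM was taken from the inflection point of the derivative unfolding curve and compared with unbound protein.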

[5] = tested on: DJ-1 in HEK293 cells; assay: Glyoxalase/deglycase activity in cells: CML-modified proteins by western blot; type: cell-based, human; details: glyoxal 2 mM
In short: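 HEK293 cells (2×10^5 per 6 cm dish) were cultured 3 days in DMEM with 10% FBS, then starved 20 h in 1% FBS. Treatment was 3 h in DMEM with 1% FBS, 0.2% DMSO and compound, with or without glyoxal (2 mM). Lysates underwent SDS-PAGE, nitrocellulose transfer and immunoblotting for carboxymethyl lysine, DJ-1 and β-actin, detected with HRP secondaries.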

[6] = target: T2, Human DJ-1; assay: Binding affinity and thermodynamics by ITC
In short: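 Recombinant human DJ-1 (E. coli-expressed) dialysed into PBS to remove DTT; compounds in the same PBS with 5% DMSO. Titrations at 25 °C with protein in the cell and compound in the syringe: DJ-1 20 μM against compound 200 μM (muteins: protein 100 μM, compound 1 mM). Isotherms fitted to a one-site binding model.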

O=C1Nc2ccccc2C1=O [compound 1, 1H-indole-2,3-dione]
intensity of a protein modified with CML [1]: clearly increases
stabilization of the soluble form of DJ-1 in cells [2]: concentration-dependent stabilization
IC50 [3]: 13 µM
ΔTM, thermal stabilization with respect to the unbound protein [4]: 1.8 °C
intensity of bands of proteins modified with CML compared with DMSO control [5]: increased significantly
Kd [6]: 3.2 ± 0.1 µM
enthalpic efficiency (EE) [6]: 1.1 kcal/mol
ΔH of binding ([6]; ITC, 25 °C): -11.6 ± 0.1 kcal/mol
−TΔS of binding ([6]; ITC, 25 °C): 4.1 kcal/mol
